Data on three molecules can be found in publication PMC3806199 (Nature communications, 2013).

The test system of one series is interscapular BAT. Put plainly: FDG PET/CT imaging of BAT metabolic activity. Particulars: versus cold-acclimated mice. It counts as in vivo, mouse.
The subject of a further series is BAT. In words: NIR fluorescence imaging. In kind it is in vivo, mouse. Particulars: 100 nmol iv, 1 hr, IRDye800 conjugate. The method in brief: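 Subjects were 6-week-old C57BL/6 males, n=3 per group, with experiments done twice. Mice were pre-housed at 6 °C or RT, with propranolol where indicated. IRDye800-conjugated test peptide or a control WAT-homing peptide was given i.v. and circulated 1 h. Interscapular BAT and i.p. WAT were resected and imaged by NIR fluorescence with 785 nm laser excitation. Data are mean ± s.e.m.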

Bridge positions count the residues as written; N and C are the ends. Ends that are not written are not given here.

`CC(C)NCC(O)COc1cccc2ccccc12` (stereo not drawn) [propranolol]: in the series on interscapular BAT (propranolol ip 5 mg/kg), the “reduction in FDG uptake by BAT, warm-acclimation combined with propranolol treatment” value turned out to be 4.1 fold.

Regarding `OC[C@H]1O[C@@H](O)[C@H]([18F])[C@@H](O)[C@@H]1O` [FDG, fluorine-18 deoxyglucose], the “reduction in FDG uptake by BAT as a result of warm-acclimation” value in the series on interscapular BAT is 1.7 fold. Consider CKGGRAKDC (disulfide 1-9 (inferred)), for which, in the series with BAT, the “accumulation in WAT and BAT (resected tissues)” value is “accumulation in WAT, but not in BAT”.
